Test results published in ChEMBL document CHEMBL3272123, “11,12-secoprostaglandins. 4. 7-(N-alkylmethanesulfonamido) heptanoic acids” (1977).
Active and inactive are the calls of the source. The rule behind the calls is not given here.

How the values were obtained:
Mus musculus [1] = organism: Mus musculus; test: Stimulation of prostanoid receptor-mediated cAMP-[14C] production in Charles River CD-1 mouse ovary at 0.1 ug/ml preincubated with adenine-8-[14C] for 1 hr followed by compound addition measured after 30 mins in presence of theophylline relative to control; assay type: tissue-based; settings: Female gonad
Procedure, shortened: (§1)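 Ovaries from virgin female mice over 70 days old, denuded of fat; three ovaries (15-25 mg) per flask in aerated Krebs-Ringer phosphate pH 7.2 with 1 μCi adenine-8-¹⁴C, 1 h at 37 °C with shaking. Theophylline and compound (in Me₂SO) added, then 30 min at 37 °C. Stopped with TCA, tissue homogenized, ¹⁴C-cAMP isolated. Fold increase = treated/untreated cAMP; 2-3-fold taken as significant.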

Mus musculus [2] = organism: Mus musculus; test: Stimulation of prostanoid receptor-mediated cAMP-[14C] production in Charles River CD-1 mouse ovary at 1 ug/ml preincubated with adenine-8-[14C] for 1 hr followed by compound addition measured after 30 mins in presence of theophylline relative to control; assay type: tissue-based; settings: Female gonad; procedure, shortened: as §1
Mus musculus [3] = organism: Mus musculus; test: Stimulation of prostanoid receptor-mediated cAMP-[14C] production in Charles River CD-1 mouse ovary at 10 ug/ml preincubated with adenine-8-[14C] for 1 hr followed by compound addition measured after 30 mins in presence of theophylline relative to control; assay type: tissue-based; settings: Female gonad; procedure, shortened: as §1
Mus musculus [4] = organism: Mus musculus; test: Stimulation of prostanoid receptor-mediated cAMP-[14C] production in Charles River CD-1 mouse ovary at 25 ug/ml preincubated with adenine-8-[14C] for 1 hr followed by compound addition measured after 30 mins in presence of theophylline relative to control; assay type: tissue-based; settings: Female gonad; procedure, shortened: as §1
Mus musculus [5] = organism: Mus musculus; test: Stimulation of prostanoid receptor-mediated cAMP-[14C] production in Charles River CD-1 mouse ovary at 100 ug/ml preincubated with adenine-8-[14C] for 1 hr followed by compound addition measured after 30 mins in presence of theophylline relative to control; assay type: tissue-based; settings: Female gonad; procedure, shortened: as §1
Cavia porcellus [6] = test: Antithrombotic activity in po dosed guinea pig assessed as inhibition of collagen-induced platelet aggregation; assay type: functional
Bos taurus = organism: Bos taurus; test: Inhibition of cAMP phosphodiesterase in beef heart using cAMP as substrate at 100 ug/ml
Procedure, shortened: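 Beef heart cAMP phosphodiesterase tested against 0.4 mM cAMP substrate.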

Mus musculus [7] = organism: Mus musculus; test: Stimulation of prostanoid receptor-mediated cAMP-[14C] production in Charles River CD-1 mouse ovary at 0.01 ug/ml preincubated with adenine-8-[14C] for 1 hr followed by compound addition measured after 30 mins in presence of theophylline relative to control; assay type: tissue-based; settings: Female gonad; procedure, shortened: as §1
Mus musculus [8] = organism: Mus musculus; test: Stimulation of prostanoid receptor-mediated cAMP-[14C] production in Charles River CD-1 mouse ovary at 0.05 ug/ml preincubated with adenine-8-[14C] for 1 hr followed by compound addition measured after 30 mins in presence of theophylline relative to control; assay type: tissue-based; settings: Female gonad; procedure, shortened: as §1
Cavia porcellus [9] = test: Antithrombotic activity in ip dosed guinea pig assessed as inhibition of collagen-induced platelet aggregation; assay type: functional

Row | SMILES | fold change (FC) (Mus musculus [1]) | fold change (FC) (Mus musculus [2]) | fold change (FC) (Mus musculus [3]) | fold change (FC) (Mus musculus [4]) | fold change (FC) (Mus musculus [5]) | inhibition (Bos taurus) | fold change (FC) (Mus musculus [7]) | fold change (FC) (Mus musculus [8]) | ED50 (Cavia porcellus [6]) [mg/kg] | Activity (Cavia porcellus [6]) | ED50 (Cavia porcellus [9]) [mg/kg]
1 | CCCCCCCCCN(CCCCCCC(=O)O)S(C)(=O)=O | – | – | 13 | 14 | 15 | – | – | – | – | – | –
2 | CCCCC[C@H](O)CCC1CCC(=O)[C@@H]1CCCCCCC(=O)O (some centres undefined) | – | 10 | 25 | 26 | 19 | – | – | – | – | – | –
3 | CS(=O)(=O)N(CCCCCCC(=O)O)CCCC1(O)CCCCC1 | – | – | 3 | 5 | 10 | – | – | – | – | – | –
4 | CCCCCC(O)/C=C/CN(C/C=C\CCCC(=O)O)S(C)(=O)=O (racemic) | – | – | 11 | 19 | 27 | – | – | – | – | – | –
5 | CCCCCC(O)CCCC(CCCCCCC(=O)O)C(C)=O (racemic) | 1 | 2 | 11 | 14 | 23 | – | – | – | – | – | –
6 | CCCCCC(O)CCCN(C/C=C\CCCC(=O)O)S(C)(=O)=O (racemic) | – | – | 16 | 18 | 37 | – | – | – | – | – | –
7 | CCCCCC(O)CCCN(CCCCOCC(=O)O)S(C)(=O)=O (racemic) | – | – | 24 | 27 | 38 | – | – | – | – | – | –
8 | CCCCC[C@H](O)/C=C/[C@H]1[C@H](O)CC(=O)[C@@H]1CCCCCCC(=O)O [ALPROSTADIL] | 29 | 54 | 60 | 62 | 62 | – | 8 | 25 | – | inactive | 0.02

More lines, main results first:

Row | fold change (FC) (Mus musculus [1]) | fold change (FC) (Mus musculus [2]) | fold change (FC) (Mus musculus [3]) | fold change (FC) (Mus musculus [4]) | fold change (FC) (Mus musculus [5]) | inhibition (Bos taurus) | fold change (FC) (Mus musculus [7]) | fold change (FC) (Mus musculus [8]) | SMILES | ED50 (Cavia porcellus [6]) [mg/kg] | Activity (Cavia porcellus [6]) | ED50 (Cavia porcellus [9]) [mg/kg]
9 | 1 | 8 | 54 | 55 | 68 | – | – | – | CCCCC[C@H](O)CCCN(CCCCCCC(=O)O)S(C)(=O)=O | 5 | – | –
10 | – | – | 23 | 25 | 45 | – | – | – | CCCCC[C@@H](O)CCCN(CCCCCCC(=O)O)S(C)(=O)=O | 8.2 | – | –
11 | – | – | 40 | 56 | 61 | inactive | – | – | CCCCCC(O)CCCN(CCCCCCC(=O)O)S(C)(=O)=O (racemic) | 6 | – | –
12 | – | – | 21 | 21 | 36 | – | – | – | CCCCCC(O)C#CCN(CCCCCCC(=O)O)S(C)(=O)=O (racemic) | – | – | –
13 | – | – | 21 | 30 | 39 | – | – | – | CCCCCC(O)CCCN(CC#CCCCC(=O)O)S(C)(=O)=O (racemic) | – | – | –
